Bioassay records (PubChem)
In the library only some 1.9% were active in any assay of this set; here they are far more common.
Cneo AK release: Cryptococcus neoformans lysis via adenylate kinase release. AID 651654. C. neoformans lysis, adenylate kinase release luminescence, 4 h; normalised: neutral wells 0, clomiphene wells 100. hit rate 0.2% among 360,000. lysis activity, % at 15 µM;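 active = mean lysis activity across replicates of at least 80%, whatever share of replicates individually reach that level; inactive = mean lysis activity below 80%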
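Test system: log-phase Cryptococcus neoformans yeast cells; Quantity: yeast cell density of 5 × 10^6 cells/mL; Buffer or medium: YPD; Doses: single compound concentration per well; Timing: 4 h at 37 °C static, read 1 h later; Measured by: AK luminescence; Read-out basis: lysis from increased AK signal; Control set: Clomiphene as positive control.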
PglD DTNB: inhibitors of Campylobacter jejuni PglD acetyltransferase. inhibition, % at 12.5 µM. purified PglD enzyme, DTNB colorimetric CoA detection. hit rate 0.098% among 360,000; in the data active = inhibition above about 16%, passing the limit was not always enough
RAD52 anneal inh: inhibitors of human RAD52 DNA annealing. AID 651710. hit rate 0.46% among 360,000. recombinant RAD52 DNA annealing, FRET fluorescence. P43351. inhibition, % at 18.7 µM;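 active = every replicate showing at least 50% inhibition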
RAD54 inh: blocks human RAD54 Holliday junction branch migration; AID 602329; inhibition, % at 10.4 µM; hit rate 0.14% among 360,000; FAM/BHQ fluorescence; Q92698;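 active = mean normalized replicate activity at least 40 and at least half of replicates scoring 40 or more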;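 note: 0% = median of neutral control wells and 100% = median of positive control wells; inhibitors cause a drop in the FAM fluorescence signal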
Target sequence (Q92698 whole entry, looked up): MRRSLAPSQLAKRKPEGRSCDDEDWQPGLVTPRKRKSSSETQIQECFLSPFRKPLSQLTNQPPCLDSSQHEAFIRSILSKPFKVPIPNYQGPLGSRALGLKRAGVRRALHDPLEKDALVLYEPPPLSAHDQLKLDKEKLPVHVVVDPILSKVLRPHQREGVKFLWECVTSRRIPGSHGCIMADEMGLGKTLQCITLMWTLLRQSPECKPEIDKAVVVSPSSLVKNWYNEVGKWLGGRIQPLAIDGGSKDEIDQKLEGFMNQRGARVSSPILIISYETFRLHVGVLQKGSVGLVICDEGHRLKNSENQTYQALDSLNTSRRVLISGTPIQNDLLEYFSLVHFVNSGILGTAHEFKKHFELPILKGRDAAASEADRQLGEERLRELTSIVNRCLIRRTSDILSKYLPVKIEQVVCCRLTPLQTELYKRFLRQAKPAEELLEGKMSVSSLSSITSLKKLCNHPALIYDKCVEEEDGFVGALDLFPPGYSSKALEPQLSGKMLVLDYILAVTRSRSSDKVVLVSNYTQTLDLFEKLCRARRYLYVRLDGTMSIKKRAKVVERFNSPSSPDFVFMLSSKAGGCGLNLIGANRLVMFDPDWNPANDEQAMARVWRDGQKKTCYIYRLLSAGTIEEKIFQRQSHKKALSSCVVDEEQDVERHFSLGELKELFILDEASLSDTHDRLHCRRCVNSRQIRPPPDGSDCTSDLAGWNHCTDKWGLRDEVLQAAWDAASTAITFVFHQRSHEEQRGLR
Ecoli rRNA inh: inhibits bacterial ribosomal RNA function over humanized ribosomes; E. coli WT GFP vs humanized-ribosome RFP mutants, fluorescence, 24 h; hits give low values; DMSO median 0, no signal -100; GFP signal change (wild-type ribosome), % (no concentration beside the values); hit rate 1.6% among 350,000; AID 720706;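 active = significant combined selectivity score with lowered wild-type GFP, culture density cut under 30%, mutant RFP and density less affected; inactive = any of these conditions unmet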
Active calls of the source: *; ! = repeats disagree.

Results for CC1(C(=O)NS(=O)(=O)c2cccc(C#N)c2)CCN1C(=O)C1(c2ccc(Cl)cc2)CCC1 (configuration not stated) ?
Cneo AK release: 2; PglD DTNB: 1; RAD52 anneal inh: -16; RAD54 inh: -5; Ecoli rRNA inh: -15*

How did c1ccc(N=NC2=NN(c3ccccc3)CS2)cc1 do in these assays?
Cneo AK release: -3; PglD DTNB: 2; RAD52 anneal inh: -6; RAD54 inh: -3; Ecoli rRNA inh: -30*

Results for CC1(C)CC(=O)C(C2C3=C(CC(C)(C)CC3=O)Oc3ccccc32)C(=O)C1 (configuration not stated) ?
RAD52 anneal inh: -7; Ecoli rRNA inh: -22*

What do the screens show for `O=[N+]([O-])c1nn(-c2ccc(Cl)cc2)n(O)c1=NCc1cccnc1`?
Cneo AK release: 1; PglD DTNB: -3; RAD52 anneal inh: -13; RAD54 inh: 17; Ecoli rRNA inh: -19*

What do the screens show for `CC(=O)N1[C@H](CO)[C@@H](c2ccccc2)C12CN(C(=O)CN1CCOCC1)C2`?
Ecoli rRNA inh: 4

Results for COc1ccc(NC(=O)Nc2ccc3c(c2)CC(=O)N([C@@H](C)CO)C[C@H](C)[C@H](CN(C)C)O3)cc1 ?
Cneo AK release: 0; PglD DTNB: 6; RAD52 anneal inh: 2; RAD54 inh: 5; Ecoli rRNA inh: 1

Results for O=C(Nc1ccccc1)N1CCCCN2[C@@H](CO)[C@@H](c3ccc(Br)cc3)[C@@H]2C1 ?
Cneo AK release: 3; PglD DTNB: 7; RAD52 anneal inh: -2; RAD54 inh: -3; Ecoli rRNA inh: -6

Results for O=S(=O)(c1ccccc1F)N1[C@@H]2CNC[C@H]1C2c1ccc(/C=C/c2ccccc2)cc1 (some centres not stated) ?
RAD52 anneal inh: 52*!; Ecoli rRNA inh: -52

What do the screens show for `Cc1cc(Cl)ccc1OCCCC(=O)N1CCCc2ccccc21`?
Cneo AK release: 4; PglD DTNB: 0; RAD52 anneal inh: -20; RAD54 inh: -1; Ecoli rRNA inh: -30*

Results for COc1ccc(NC(=O)N(C)C[C@H]2OCCCC[C@@H](C)Oc3ccc(NS(=O)(=O)c4ccc(Cl)cc4)cc3C(=O)N([C@H](C)CO)C[C@@H]2C)cc1 ?
Cneo AK release: -2; PglD DTNB: -3; RAD52 anneal inh: -13; RAD54 inh: 3; Ecoli rRNA inh: 1

What do the screens show for `CCn1c(SCC(=O)Nc2ccc(Cl)cc2)nc2nc3c(cc2c1=O)CCCC3`?
Cneo AK release: 0; PglD DTNB: -1; RAD54 inh: -5

Results for CO[C@@H]1CN(C)C(=O)c2ccc(NS(C)(=O)=O)cc2OC[C@@H](C)N(C(=O)C2CCOCC2)C[C@H]1C ?
Cneo AK release: 49; PglD DTNB: 18*; RAD52 anneal inh: -1; RAD54 inh: 5; Ecoli rRNA inh: 2

Results for C=C(C)CSc1cc(C)nc2c(-c3ccccc3)c(C)nn12 ?
Cneo AK release: -4; PglD DTNB: -1; RAD52 anneal inh: -35; RAD54 inh: 2; Ecoli rRNA inh: -49*

What do the screens show for `Cc1ccc(S(=O)(=O)N(C)C[C@H]2OCCCC[C@H](C)Oc3ccc(NS(=O)(=O)c4ccccc4)cc3C(=O)N([C@@H](C)CO)C[C@@H]2C)cc1`?
Cneo AK release: 4; PglD DTNB: 2; RAD52 anneal inh: -5; RAD54 inh: -3; Ecoli rRNA inh: 2

Results for O=C(CC1C(=O)NCCN1C(=O)Nc1ccccc1)Nc1cc(Cl)ccc1Cl (configuration not stated) ?
Cneo AK release: 4; PglD DTNB: -7; RAD52 anneal inh: 1; RAD54 inh: -1; Ecoli rRNA inh: -25*

What do the screens show for `Cc1cccc(S(=O)(=O)N(C)C[C@@H]2OCc3ccccc3-c3ccccc3C(=O)N([C@H](C)CO)C[C@@H]2C)c1`?
Cneo AK release: 0; PglD DTNB: 3; RAD52 anneal inh: -2; RAD54 inh: -3; Ecoli rRNA inh: -1

Results for COc1ccc(OC)c(NC(=O)C2C(C(=O)O)C3(Cl)C(Cl)=C(Cl)C2(Cl)C3(Cl)Cl)c1 (configuration not stated) ?
RAD52 anneal inh: -20; Ecoli rRNA inh: -19*

Results for Cc1noc(C)c1S(=O)(=O)N(C)C[C@H]1Oc2ccc(NS(=O)(=O)c3ccccc3)cc2CC(=O)N([C@H](C)CO)C[C@@H]1C ?
Cneo AK release: -3; PglD DTNB: -4; RAD52 anneal inh: -1; RAD54 inh: -3; Ecoli rRNA inh: 4

How did CC(C)c1[nH]nc2c1C(c1ccc(OC(=O)c3ccco3)cc1)C(C#N)=C(N)O2 (configuration not stated) do in these assays?
RAD52 anneal inh: -34; Ecoli rRNA inh: -27*

Results for COc1ccc2c3c([nH]c2c1)[C@H](CO)N(C(=O)c1cccc(F)c1)CC31CN(C(=O)c2cccc(F)c2)C1 ?
RAD52 anneal inh: -15; Ecoli rRNA inh: -3

What do the screens show for `CNC[C@@H]1OCCCC[C@@H](C)Oc2ccc(N(C)C)cc2C(=O)N([C@H](C)CO)C[C@@H]1C`?
Ecoli rRNA inh: 3

Results for COc1cccc2cc(-c3ccnc(N)n3)oc12 ?
Cneo AK release: 7; PglD DTNB: -4; RAD52 anneal inh: -7; RAD54 inh: 2; Ecoli rRNA inh: -32*

How did COc1ccc(CNC(=O)c2cccs2)cc1 do in these assays?
Cneo AK release: 2; PglD DTNB: -8; RAD54 inh: -2

Results for CN(C)c1ccc2c(c1)OC(N)=C(C#N)C2c1cccc(F)c1 (configuration not stated) ?
Cneo AK release: -1; PglD DTNB: -2; RAD54 inh: -32

What do the screens show for `CNC[C@H]1OCCCC[C@H](C)Oc2ccc(NC(=O)Nc3ccc(F)cc3)cc2C(=O)N([C@H](C)CO)C[C@H]1C`?
Cneo AK release: 1; PglD DTNB: 1; RAD52 anneal inh: -145; RAD54 inh: -4; Ecoli rRNA inh: 9

How did Cc1ccccc1S(=O)(=O)N1CC(=O)N2[C@H](CO)[C@@H](c3ccc(C#CC4CC4)cc3)[C@@H]2C1 do in these assays?
RAD52 anneal inh: -11; Ecoli rRNA inh: 3

What do the screens show for `CC(C)C#Cc1ccc2c(c1)O[C@@H](CN(C)C(=O)Cc1ccccn1)[C@H](C)CN([C@H](C)CO)S2(=O)=O`?
Cneo AK release: -5; PglD DTNB: -1; RAD52 anneal inh: -10; RAD54 inh: -4; Ecoli rRNA inh: 2

What do the screens show for `CO[C@H]1CN(C)C(=O)c2ccc(NC(=O)C3CCOCC3)cc2OC[C@H](C)N(C(=O)c2ccccc2)C[C@@H]1C`?
Ecoli rRNA inh: 0

What do the screens show for `O=C(c1ccc2c(c1)CCN2S(=O)(=O)c1ccccc1)N1CCN(c2ccccc2F)CC1`?
Cneo AK release: -1; PglD DTNB: -6; RAD52 anneal inh: -20; RAD54 inh: -4; Ecoli rRNA inh: -22*

What do the screens show for `CCN1[C@@H]2Cn3c(ccc(-c4ccccc4)c3=O)[C@H]1[C@@H](C(=O)NC1CCC1)[C@@H]2CO`?
Cneo AK release: -3; PglD DTNB: 0; RAD54 inh: -4; Ecoli rRNA inh: -2

What do the screens show for `Cc1cc(C(=O)COc2ccccc2C(N)=O)c(C)n1C`?
RAD52 anneal inh: -3; Ecoli rRNA inh: 20

What do the screens show for `CCOc1ccccc1N1CCN(C(=S)NCc2ccccc2)CC1`?
Cneo AK release: -1; PglD DTNB: -3; RAD52 anneal inh: 1; RAD54 inh: -2; Ecoli rRNA inh: -22*

How did COc1cc(OC)c(C(=O)C=Cc2ccc(OC)c(OC)c2)c(OC)c1 do in these assays?
Cneo AK release: 2; PglD DTNB: -7; RAD52 anneal inh: -10; RAD54 inh: -3; Ecoli rRNA inh: -11*
